Most compounds without a hit are left out; they make up all but 4.8% or so of the library.
PAFAH1B3 FP inh = PAFAH1B3 enzyme inhibitors, primary screen, biochemical, fluorescence polarization, human; Platelet-activating factor acetylhydrolase IB subunit alpha1 (Homo sapiens), Q15102; recombinant PAFAH1B3, FP-rhodamine probe; inhibition, % at 3.39 µM; hit rate 0.28% among 340,000;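 active = inhibition above the screen-wide average of all tested compounds plus 3 SD, cut at about 25% in these data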
Target sequence (Q15102 whole entry, looked up): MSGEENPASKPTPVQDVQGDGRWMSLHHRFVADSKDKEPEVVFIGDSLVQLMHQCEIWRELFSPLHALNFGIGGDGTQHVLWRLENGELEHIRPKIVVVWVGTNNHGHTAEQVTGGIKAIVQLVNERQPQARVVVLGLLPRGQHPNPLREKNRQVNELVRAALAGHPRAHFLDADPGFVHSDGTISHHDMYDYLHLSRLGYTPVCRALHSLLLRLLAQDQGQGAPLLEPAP
UCH37 DUB inh = inhibitors of human UCH37 deubiquitinase, primary screen, biochemical, Ub-AMC cleavage, fluorescence | hit rate 0.33% among 330,000 | Ubiquitin carboxyl-terminal hydrolase isozyme L5 (Homo sapiens), Q9Y5K5 | purified proteasome/UCH37 | inhibition, % (test concentration not listed);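 active = mean inhibition over replicate wells above about 20%, limit read from the data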
Target sequence (Q9Y5K5 whole entry, looked up): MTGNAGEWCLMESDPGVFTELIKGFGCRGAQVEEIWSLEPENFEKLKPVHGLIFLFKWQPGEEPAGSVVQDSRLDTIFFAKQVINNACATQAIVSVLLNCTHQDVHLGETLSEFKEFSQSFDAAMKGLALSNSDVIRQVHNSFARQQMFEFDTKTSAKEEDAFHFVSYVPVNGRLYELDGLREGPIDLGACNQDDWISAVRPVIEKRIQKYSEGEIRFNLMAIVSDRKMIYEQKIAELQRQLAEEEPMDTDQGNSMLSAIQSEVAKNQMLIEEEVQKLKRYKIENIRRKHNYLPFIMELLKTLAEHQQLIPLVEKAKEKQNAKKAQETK
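Signal – fluorescence, ex 355 nm, em 460 nm · System – Proteasome-bound UCH37 · Input – 0.15 nM proteasome as dispensed · Timing – 30 min preincubation with enzyme, 25 min cleavage at room temperature · Read-out basis – percent inhibition of cleavage signal versus uninhibited and no-proteasome wells · Medium – Tris-HCl pH 7.4 with ATP-MgCl2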
NR3A LBD binder = binders of NR3A ligand-binding domain, primary screen, biophysical, differential scanning fluorimetry, uHTS | Tm shift relative to glycine control, % at 25 µM | hit rate 2.5% among 340,000 | Glutamate receptor ionotropic, NMDA 3A (GRIN3A) ligand-binding domain | NR3A LBD differential scanning fluorimetry, Tm shift; 0% = protein alone, 100% = glycine-bound protein | AID 1259313, 2017;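 active = melting temperature shift of at least 10% of the positive control shift, at one fixed dose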
PAFAH1B2 FP inh = PAFAH1B2 enzyme inhibitors, primary screen, biochemical, fluorescence polarization, human. Platelet-activating factor acetylhydrolase IB subunit alpha2 (Homo sapiens), P68402. AID 492953, 2010. hit rate 1.2% among 340,000. recombinant PAFAH1B2, FP-rhodamine activity probe. inhibition, % at 3.39 µM;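 active = inhibition above the mean of all tested compounds plus 3 SD, cut at about 24% in these data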
PAFAH2 FP inh = PAFAH2 enzyme inhibitors, primary screen, biochemical, fluorescence polarization, human. Platelet-activating factor acetylhydrolase 2, cytoplasmic (Homo sapiens), Q99487. recombinant PAFAH2, FP-rhodamine activity probe. inhibition, % at 3.39 µM. hit rate 0.99% among 340,000. AID 492956, 2010;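 active = inhibition above the mean over all tested compounds plus 3 SD, cut at about 30% in these data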;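 also: inhibitors block probe labeling of enzyme so polarization drops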
pPAFAH inh = pPAFAH enzyme inhibitors, primary screen, biochemical, fluorescence polarization, human | Platelet-activating factor acetylhydrolase (Homo sapiens), Q13093 | recombinant pPAFAH, FP-rhodamine probe fluorescence polarization | inhibition, % at 3.39 µM | hit rate 1.5% among 330,000 | AID 463082, 2010;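 active = inhibition above the mean inhibition across the screen plus 3 SD, cut at about 25% in these data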;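 also: inhibitors block binding of the rhodamine activity-based probe so polarization drops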
A number is an active result; 0 = inactive; - = not tested or not shown.

SMILES	PAFAH1B3 FP inh	UCH37 DUB inh	NR3A LBD binder	PAFAH1B2 FP inh	PAFAH2 FP inh	pPAFAH inh
CC(=O)NC(Cc1c[nH]c2ccccc12)C(=O)OCC(=O)N1CCN(S(=O)(=O)c2ccc(Cl)cc2)CC1 (centres undefined)	0	0	0	88.1	0	-
COc1cccc(C=NNC(=O)c2ccc(N(C)S(=O)(=O)c3ccccc3)cc2)c1OC	-	0	-	-	-	-
COc1cc(C=NNc2nc(Nc3ccccc3)nc(N3CCCCC3)n2)ccc1OCC(=O)O	-	0	-	-	-	-
Cc1cc(Cl)ccc1C(=O)C1CCCN(C(=O)c2ccsc2)C1 (centres undefined)	0	0	0	0	0	0
Cc1ccc(NC(=S)NCc2ccccc2)cc1[N+](=O)[O-]	0	0	0	0	0	0
Cc1cc([N+](=O)[O-])cc2c1NC(c1ccccn1)C1CC=CC21 (centres undefined)	0	0	0	0	0	0
Cc1ccc(NS(=O)(=O)c2ccc(C(=O)NC3CCN(Cc4ccccc4)CC3)cc2)cc1	0	0	0	0	0	26.2
Cc1ccc(S(=O)(=O)Oc2cccc(/C=N/n3cnnc3)c2)cc1	0	-	0	24	0	0
CC(=NNC(=O)Cc1c(C)[nH][nH]c1=O)c1cccc(Br)c1	-	0	-	-	-	-
Cc1nn(-c2ccccc2)c(C)c1NC(=O)COC(=O)c1ccccc1	0	0	0	0	0	0
COc1cccc([C@@H]2CC=C(C(=O)O)[C@H](c3ccc(C)cc3)N2S(=O)(=O)c2ccc(C)cc2)c1	0	0	0	27	0	0
Cc1cc(C)cc(NC(=S)Nc2ccc(Cl)c(Cl)c2)c1	0	0	22	0	0	0
O=C(O)CCC(=NNC(=O)CNC(=O)Cc1ccc(Cl)cc1)c1ccccc1	-	0	-	-	-	-
Brc1ccccc1C=NN1CCCCC1	-	0	-	-	-	-
COc1ccc(-c2ccc3c(N)c(C(=O)c4cccc(OC)c4)sc3n2)cc1	0	0	17.4	0	0	34.4
CCN1C(=O)N/C(=C/c2cc(C)n(Cc3ccccc3)c2C)C1=O	0	0	0	82.4	0	0
Cn1c(C(=O)NCc2ccco2)cc2c(=O)[nH]c3ccccc3c21	0	0	24	0	0	0
NS(=O)(=O)c1ccc(Nc2nc3ccccc3nc2NS(=O)(=O)c2cccc([N+](=O)[O-])c2)cc1	0	0	32	0	0	31
Cc1cc(C)n(C(=O)CNc2ccccc2Cl)n1	0	0	0	0	0	0
O=C(COC(=O)/C=C/c1ccc(Cl)cc1Cl)NCC1CCCO1 (centres undefined)	0	0	0	0	0	27
Cc1cccc(NCc2ccc(Br)cc2)n1	0	0	0	30	0	0
CC(C)(c1ccccc1)c1ccc(OCCN2CCOCC2)cc1	0	0	0	0	0	27
CCCCn1c(SCC(=O)Nc2ccc(NC(C)=O)cc2)nc2ccccc2c1=O	0	-	32.5	0	0	0
Cc1cc(Nc2ccccc2Cl)nc(-c2ccccc2O)n1	0	0	0	0	0	0
Cc1ccc(-c2cc(C(=O)Nc3cc(C)ccc3C)[nH]n2)c(O)c1	0	0	0	0	0	0
SMILES	PAFAH1B3 FP inh	UCH37 DUB inh	NR3A LBD binder	PAFAH1B2 FP inh	PAFAH2 FP inh	pPAFAH inh
Cc1nc2ccc(NC(=O)c3cc(S(=O)(=O)N4CCOCC4)ccc3C)cc2s1	0	0	0	0	0	0
NC(=O)C1CCN(c2nc(-c3cccc(Cl)c3)cs2)CC1	0	0	0	0	0	32.8
NC(=O)c1ncn([C@@H]2O[C@H](CNCc3cccc(OC4CCCC4)c3)[C@@H](O)[C@H]2O)n1	0	-	16.8	0	0	-
CC(=O)c1ccc(NC(=S)NN2C(C)CCCC2C)cc1 (centres undefined)	0	0	0	0	0	0
COc1ccc(NC(=O)CSc2nnc(NC(=O)c3ccc(S(=O)(=O)N4CCOCC4)cc3)s2)cc1	0	0	31.1	0	0	0
CC(/C=C/c1ccccc1)=NNC(=O)CSc1ccccn1	-	0	-	-	-	-
CNCCCC1c2ccccc2C=Cc2ccccc21	0	0	0	0	0	0
CC(C)C(NC(=O)C12CC3CC(CC(C3)C1)C2)C(=O)NN=CC1=C(N2CCOCC2)/C(=C\c2cccc([N+](=O)[O-])c2)CC1 (centres undefined)	-	0	-	-	-	-
O=C(Cc1nnc(NC(=O)Nc2ccc(F)cc2)s1)Nc1ccccc1	0	0	25	0	0	0
CSCCC(NS(=O)(=O)c1ccccc1F)C(=O)OCc1ccccc1Cl (centres undefined)	0	0	19.6	0	0	0
Cc1ccc(SCC(=O)NCC2CCCO2)cc1 (centres undefined)	0	0	0	25	0	0
O=C(NN=Cc1ccco1)c1cc(-c2ccccc2)nc2ccccc12	-	0	-	-	-	-
O=C(CSc1nnc(SCc2ccccc2)s1)N/N=C/C=C\c1ccco1	0	-	0	0	0	28
CCOC(=O)c1c(-c2ccc(C)o2)csc1NC(=S)NC(=O)c1cccs1	0	0	18	0	0	0
C(=NNc1nc(-c2ccccc2)cs1)c1cccnc1	-	0	-	-	-	-
FC(F)(F)c1cnc(COc2ccc(Cl)cc2Cl)c(Cl)c1	0	0	15.4	0	0	0
CON=C(CS(=O)c1ccc(Br)cc1)c1ccc(OC)cc1 (centres undefined)	-	0	-	-	-	-
COc1ccc(-n2nc(C)c3onc(C)c3c2=O)cc1	-	0	0	-	-	0
COC(=O)C1CC(=NNS(=O)(=O)c2ccc(C)cc2)c2ccsc2C1 (centres undefined)	-	0	-	-	-	-
CCOc1cccc(-c2c(C(=O)NN=Cc3ccncc3)nnn2-c2nonc2N)c1	-	0	-	-	-	-
O=C(OCc1nc2ccsc2c(=O)[nH]1)c1cc(Br)c(Br)s1	0	0	22.2	0	0	0
COc1ccc(N(CC(=O)Nc2ccc(F)c(Cl)c2)S(=O)(=O)c2c(C)noc2C)cc1	0	0	15.6	0	0	0
C/C(C=NNC(=O)c1ccc2nc(C)[nH]c2c1)=C\c1ccccc1	-	0	-	-	-	-
O=C(NN=Cc1cccc2ccccc12)c1cc(C2CC2)[nH]n1	-	0	-	-	-	-
COC(=O)c1ccc(C)c(NC(=O)CSc2sc3c(O)cc(=O)[nH]c3c2C#N)c1	0	0	0	0	0	0
SMILES	PAFAH1B3 FP inh	UCH37 DUB inh	NR3A LBD binder	PAFAH1B2 FP inh	PAFAH2 FP inh	pPAFAH inh
CC(=O)Nc1ccc(OS(=O)(=O)c2ccccc2C)cc1	0	0	0	0	0	0
O=C(ON=CC1=C(Cl)c2ccccc2CC1)c1ccc(F)cc1	-	0	-	-	-	-
CN(C)c1ccc(S(=O)(=O)NCC(=O)OCC(=O)Nc2cc(Cl)cc(Cl)c2)cc1[N+](=O)[O-]	0	0	18	0	0	0
CCOC(=O)c1ccc(Nc2cc(C)nc(-c3ccccc3O)n2)cc1	0	0	35.2	0	0	0
CC(=O)Nc1csc2ccccc12	0	0	0	0	0	0
Cc1ccc(-c2c3c([nH]c(=S)c2C#N)CCCC3)o1	0	0	0	0	0	25

Screening data from PubChem BioAssay.
